Hits are enriched below; roughly 3.7% of the tested compounds scored in any of these assays.
KCNQ1 block: human KCNQ1 channel inhibition. AID 2642. B-score at 10 µM. hit rate 1.3% among 310,000. P51787. CHO-K1 KCNQ1, FluxOR thallium flux fluorescence; active compounds read high;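 active = compounds whose thallium flux B-score, printed positive for inhibition, exceeds three library SD while starting fluorescence stays within three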;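 also: channel opened by potassium depolarization with thallium stimulus after 20 min compound exposure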
hERG protect: hERG (human) protection from proarrhythmic block; CHO-hERG, FluxOR thallium flux, dofetilide IC70 present; activation (rescue from dofetilide block), less the hit threshold, % at 10 µM; hit rate 0.51% among 310,000;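 active = activation above the mean of controls blocked by dofetilide plus 5 SD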;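 also: thallium influx through hERG after potassium depolarization seen as dye fluorescence rise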
KCNK3 inh: human KCNK3 channel inhibition, primary screen | CHO-KCNK3 thallium flux, FluxOR fluorescence; active compounds read low | hit rate 0.84% among 340,000 | AID 602410 | B-score at 10 µM;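 active = B-score under library mean minus 4 SD, starting fluorescence ratio at most library mean plus 5 SD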;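 also: more negative B-score means stronger inhibition of thallium flux through KCNK3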
KCNK9 inh-1: human KCNK9 channel inhibition; Q9NPC2; HEK293 KCNK9, FluxOR thallium flux fluorescence; active compounds read low; B-score at 10 µM; hit rate 1.2% among 310,000; AID 488922;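 active = ratio B-score over 3 SD below the library mean, with starting fluorescence within 5 SD of its mean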;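 also: negative B-score means less thallium flux so channel inhibition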
KCNQ1 pot: potentiates or activates the human KCNQ1 potassium channel; CHO-K1 KCNQ1, thallium flux FluxOR fluorescence; active compounds read high; B-score at 10 µM; AID 2648; P51787; hit rate 0.35% among 310,000;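 active = fluorescence ratio B-score, a plate-corrected score, at least three library SD, with initial intensity B-score within 5 SD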
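Assay system: CHO-K1 cells stably expressing KCNQ1. Medium: assay buffer for compound exposure, DMSO matched across wells. Timing: 37 °C overnight plating, 90-min dark dye load, 20-min compound pretreatment. Signal: kinetic FluxOR fluorescence, 10 s baseline plus 110 s post-stimulus.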
Kir21 inh: inhibitors of mouse Kir2.1 inward-rectifier potassium channel | P35561 | AID 1672 | B-score at 10 µM | hit rate 0.85% among 310,000 | HEK293-Kir2.1, FluxOR thallium flux fluorescence; active compounds read low;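 active = fluorescence ratio B-score at or below minus 3 SD of library scores, with starting-brightness B-score within 2 SD, cut at about -4.2 in these data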;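 also: channel flux triggered by added potassium and thallium sulfate stimulus; B-score of peak minus minimum fluorescence over baseline after thallium stimulus; more negative B-score means stronger Kir2.1 block with less thallium influx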
Target sequence (P35561 whole entry, looked up): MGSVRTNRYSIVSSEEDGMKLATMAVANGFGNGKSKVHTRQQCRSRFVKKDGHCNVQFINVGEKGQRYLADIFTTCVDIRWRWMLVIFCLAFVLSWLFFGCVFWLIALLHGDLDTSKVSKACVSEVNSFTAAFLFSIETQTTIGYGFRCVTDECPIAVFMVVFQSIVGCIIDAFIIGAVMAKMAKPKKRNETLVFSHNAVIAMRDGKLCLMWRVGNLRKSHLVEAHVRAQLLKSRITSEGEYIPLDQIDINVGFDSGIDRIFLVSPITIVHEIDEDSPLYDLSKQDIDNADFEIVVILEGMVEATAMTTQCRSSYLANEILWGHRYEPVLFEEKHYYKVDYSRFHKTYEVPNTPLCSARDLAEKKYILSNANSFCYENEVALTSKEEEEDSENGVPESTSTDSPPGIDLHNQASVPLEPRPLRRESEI
hERG ctr: hERG (human) inhibition as Kir2.1 counter-screen; shares compounds with Kir21 inh; hERG-expressing cells, thallium flux; inhibition, % at 10 µM; hit rate 20% among 320; AID 2236;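 also: host cells are CHO cells stably expressing hERG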
KCNK9 inh-2: selectivity of Kir2.1 inhibitors: effect on human KCNK9; shares compounds with Kir21 inh; KCNK9-expressing cells, ion flux inhibition; inhibition, % at 10 µM; hit rate 5% among 320; AID 2329
Kir2-1 patch inh: inhibitors of mouse Kir2.1 potassium channel; Kir2.1 cells, automated patch-clamp current inhibition; shares compounds with Kir21 inh; hit rate 71% among 320; inhibition, % at 25 µM
An asterisk follows results filed as active; i = inactive; x = no result given. Unless noted, no rule for the calls is given here.

SMILES	KCNQ1 block	hERG protect	KCNK3 inh	KCNK9 inh-1	KCNQ1 pot	Kir21 inh	hERG ctr	KCNK9 inh-2	Kir2-1 patch inh
CCC(C)(C(=O)NC1CCCC1)N(C(=O)c1ccccn1)c1ccccc1 (stereo unspecified)	i	-1	i	i	i	0.89	x	x	x
COc1ccc(S(=O)(=O)N2CCN(C(=O)c3ccco3)CC2)c(C)c1C	i	-7	i	i	i	0.62	x	x	x
CCC(C)/C(C)=N/NC(=O)c1ccc(COc2ccc(Cl)c(C)c2)cc1 (stereo unspecified)	x	x	i	x	x	x	x	x	x
O=C(N/N=C/c1ccc([N+](=O)[O-])o1)c1cn(-c2ccccc2)nc1-c1ccccc1	i	-2	i	i	i	-0.15	x	x	x
Cc1ccc2c(c1)c(/C=C/c1cc[n+](C)cc1)c(C)n2C	i	-42	i	i	i	-19	x	x	x
CC(NS(=O)(=O)c1ccc(Br)s1)c1ccccc1 (stereo unspecified)	i	-7	i	i	i	-7.4*	i	i	44%*
CCCCN(Cc1ccco1)S(=O)(=O)c1csc(C(N)=O)c1	i	-9	i	i	i	-7.2*	i	i	46%*
Cc1ccc(N(CC(=O)Nc2cc(Cl)ccc2Oc2ccccc2)S(C)(=O)=O)c(C)c1	i	-8	i	i	i	0.92	x	x	x
COC(=O)C1=C(C)N=C2SCCC(=O)N2C1c1ccc(OC(=O)c2ccco2)cc1 (stereo unspecified)	i	-5	i	i	i	-7.2*	i	i	i
CCOC(=O)c1cccc(Nc2ncnc3ccc(C)cc23)c1	i	-10	i	i	i	-6*	i	i	32%*
COc1ccc(C2CC(=O)Oc3c(C(CCN4CCCCC4)c4ccc(N(C)C)cc4)c(OC)cc(OC)c32)cc1 (stereo unspecified)	i	-10	i	i	i	1.2	x	x	x
O=C1c2[nH]nc(-c3ccccc3O)c2C(c2cccc(Cl)c2)N1Cc1ccco1 (stereo unspecified)	i	-17	i	i	i	1.9	x	x	x
CCOC(=O)CSc1cc(C(F)(F)F)nc(-c2ccccn2)n1	i	-7	i	i	i	2.3	x	x	x
O=C(Cn1cncn1)N/N=C/c1cccc(Cl)c1	i	-2	i	i	i	1.2	x	x	x
CCn1c(COc2ccccc2)nnc1SCc1ccc(C#N)cc1	i	-11	i	i	i	-6.5*	i	i	25%*
O=C(O)COc1ccccc1/C=N/NC(=O)CSc1nc2ccccc2n1Cc1ccccc1Cl	i	-2	i	i	i	2.8	i	i	i
Cc1ccc(C)c(Cn2c3ccccc3c3cnn(CC(=O)NCCCN4CCCCC4)c(=O)c32)c1	i	-15	i	i	i	-6.2*	i	i	i
O=C(CNCc1ccccc1Cl)Nc1cc(S(=O)(=O)N2CCOCC2)ccc1Cl	x	x	i	x	x	x	x	x	x
CN(C)Cc1c(O)ccc2oc(Cc3ccccc3)cc12	i	-8	i	i	i	-5.9*	i	i	62%*
C=CCn1c(SCc2cccc(C#N)c2)nnc1-c1ccccc1O	i	-5	i	i	i	-5.9*	i	i	24%*
CSc1ccc(S(=O)(=O)NC(C)c2ccccc2)cc1 (stereo unspecified)	i	-8	i	i	i	-7.3*	i	i	63%*
CC(NCCC(Cc1ccccc1)c1ccco1)c1ccccc1 (stereo unspecified)	i	-22	i	i	i	-14*	i	i	i
COc1ccc(CNCC(O)(c2ccccc2)c2ccccc2)cc1	i	-12	i	i	i	-6.2*	46%*	i	i
OC1CCCN(Cc2ccc3ccc4cccc5ccc2c3c45)C1 (stereo unspecified)	i	-4	i	i	i	-5.8*	48%*	i	i
COc1ccc(CCNC(=O)C(C)SCc2ccccc2)cc1 (stereo unspecified)	i	-10	i	i	i	-7.5*	i	i	56%*
SMILES	KCNQ1 block	hERG protect	KCNK3 inh	KCNK9 inh-1	KCNQ1 pot	Kir21 inh	hERG ctr	KCNK9 inh-2	Kir2-1 patch inh
Cc1cc(C)c(C#N)c(SCC2COc3ccccc3O2)n1 (stereo unspecified)	i	-8	i	i	i	2.5	x	x	x
CCOc1ccccc1NC(=O)CS(=O)(=O)c1cn(CC(=O)N2CCOCC2)c2ccccc12	i	-7	i	i	i	-0.89	x	x	x
C/C(=N/OC(=O)c1ccc(C)cc1)c1cccs1	i	-7	i	i	i	0.91	x	x	x
COc1ccc(CNCC(O)COc2ccc(C)cc2[N+](=O)[O-])cc1 (stereo unspecified)	i	-14	i	i	i	-8.7*	i	i	61%*
CCc1cc2c(CN3CCN(Cc4ccccc4)CC3)cc(=O)oc2cc1O	i	-6	i	i	i	-6*	i	i	i
O=S(=O)(NCc1csc(-c2cccs2)n1)c1ccc(Cl)cc1	i	-12	i	i	i	-11*	i	i	22%*
COc1ccc(/C=C2\C(=O)ON=C2c2ccccc2)cc1	i	-6	i	i	i	0.11	x	x	x
CCC(C)c1ccc(OCc2ccc(C(=O)OC)o2)cc1 (stereo unspecified)	i	-8	i	i	i	-1.2	x	x	x
CCN(c1ccccc1)S(=O)(=O)c1ccc(F)cc1	i	-6	i	i	i	-6.2*	i	i	37%*
CCOc1ccc(NC(=O)c2sc3nc(C)nc(N4CCOCC4)c3c2C)cc1	i	-11	i	i	i	0	x	x	x
COc1cccc(NC(=O)C(C)SCc2ccccc2)c1 (stereo unspecified)	i	-9	i	i	i	0.21	x	x	x
CNC(=O)c1sccc1SCc1c(Cl)cccc1Cl	i	-8	i	i	i	-9.4*	i	i	43%*
COc1ccccc1CNC(=O)C/C(C)=N/NC(=O)COc1ccc(C)cc1Br	i	-3	i	i	i	1.1	x	x	x
CCOC(=O)CC[C@H](NC(=O)Cn1cnc(C(=O)Nc2ccc(C)c(C)c2)n1)C(=O)OCC	x	x	i	x	x	x	x	x	x
COc1ccc(N/C(=C2\CCCC2=O)C2CCCCC2)cc1	i	-17	i	i	i	0.54	x	x	x
CC(=O)OC1=C(C#N)Cn2ccc3cccc1c32	i	-5	x	i	i	-6.7*	i	i	i

Bioassay records as filed in PubChem BioAssay.
